Calb FLC: affects C. albicans growth with fluconazole | C. albicans CaCi-2 (fluconazole-resistant clinical isolate) + fluconazole, Alamar Blue growth, 48 h | growth inhibition, % (no concentration beside the values) | 300,000 tested, 0.57% active | AID 1979;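 active = growth inhibition above about 58% in most replicates, limit read from the data, passing the limit was not always enough; inconclusive = exactly half the replicates above a set limit; inactive = most replicates below a set limit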;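 note: all wells also contain fluconazole at 8 µg/ml as a sub-toxic cotreatment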
HSF1 inh: HSF1 inhibition | NIH3T3-HGL HSE-luciferase, MG132-induced, luminescence 8 h; active compounds read low | activity change, negative = inhibition, % at 7.5 µM (by protocol) | 300,000 tested, 0.77% active;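 active = more than half of replicate wells show activity change below -50%, luminescence cut by over half; inconclusive = some wells, but at most half, below -50%; inactive = no replicate well below -50%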;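 note: luciferase reports HSF-1 transcriptional activity via heat shock element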
T cruzi repl: blocks replication of Trypanosoma cruzi. 300,000 tested, 1.4% active. inhibition, % (test concentration not listed). T. cruzi beta-gal in NIH3T3, luminescence, 90 h. AID 1885;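 active = mean inhibition across valid replicates above about 55%, limit read from the data; inconclusive = mean below that limit but half or more replicates reach it; inactive = mean below it, under half of replicates reach it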;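 note: signal also drops with host cell toxicity which is not excluded here; higher percent means less beta-gal luminescence so fewer parasites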
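System – NIH/3T3 host cells with β-galactosidase reporter T. cruzi · Doses – single 50 nL compound addition per well in DMSO · Reagent – 5000 T. cruzi trypomastigotes/well · Medium – Low-serum DMEM with 2% FBS · Timing – ≥90 h infection period, 3 h prior cell attachment · Evaluation – parasite load inhibition, % · Technique – GalScreen luminescence, 60 min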
HIF activator: HIF pathway transcriptional activation. U2OS HRE-luciferase reporter, luminescence; normalized: DMSO 0%, desferrioxamine 100%. AID 1910. activation, % at 7.5 µM (by protocol). 300,000 tested, 0.32% active;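 active = mean activation of at least 10% of the iron chelator positive control signal, with at least half of replicates also reaching 10%; inconclusive = mean and replicate majority disagree about reaching 10%; inactive = mean and most replicates under 10%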
HSF1 activator: increases HSF-1 driven luciferase reporter signal | NIH3T3-HGL HSF-1 luciferase reporter, MG132, 8 h; 100% = twice DMSO control signal | activation, % at 9 µM | 300,000 tested, 1.7% active | AID 504408;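 active = mean replicate activation of at least 50% with a set share of replicates each reaching 50%; inconclusive = only one of those two conditions met; inactive = mean below 50% and too few replicates reaching it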
A number is an active result; . = inactive; ? = inconclusive; / = not tested or not shown. Rows were chosen to be rich in hits. Some 4.4% of all compounds tested hit in one or more screens of this group.

SMILES	Calb FLC	HSF1 inh	T cruzi repl	HIF activator	HSF1 activator
CC(C)(C)c1ccc(/C=N/Nc2nncn2N)cc1	.	.	.	.	.
CN(CCC#N)C(=O)CC(Cc1ccccc1)C1CCOC(C)(C)C1 (stereo not given)	.	.	.	.	.
C/C(=N\NC(=O)c1ccc(-c2ccccc2)cc1)c1ccco1	.	.	.	.	.
COc1cc(/C=N/NC(N)=S)ccc1OC(=O)c1ccc(C)cc1	.	.	.	.	.
CCC(C(=O)NC1CCCC1)N(C(=O)Cn1nnc(-c2ccc(C)o2)n1)c1ccc(F)cc1 (stereo not given)	.	.	.	.	.
Cc1nn(-c2ccccc2)c(/N=C/c2ccc(O)cc2)c1-c1ccccc1	.	.	.	.	55.6
CC(C)CNS(=O)(=O)c1ccc(CCC(=O)N2CCCC2)cc1	.	.	.	.	.
Cc1ccccc1C(=O)NC[C@@H]1CCCN2CCCC[C@H]12	.	-56	.	.	.
Cc1cc(C(=O)CN2C(=O)C(=O)N(Cc3ccccc3)C2=O)c(C)n1-c1ccc2c(c1)OCCO2	.	-70	.	.	.
COc1ccc2c(c1)CCc1c(C(=O)N3CC4(C)CC3CC(C)(C)C4)noc1-2 (stereo not given)	.	.	.	.	84
O=C(COC(=O)c1cc([N+](=O)[O-])ccc1NCc1ccccc1Cl)NCC(F)(F)F	.	.	.	.	.
Clc1ccc(COn2c(-c3ccc(Cl)cc3)nc3ccccc32)cc1	.	.	.	.	60
Cc1ccc(/C=C2/NC(=O)N(Cc3ccccc3)C2=O)s1	.	.	.	.	.
COc1ccccc1N1Cc2ccc(OC)c(OC)c2C1=O	.	.	.	.	.
COc1ccc(CN(C(=O)c2cc3ccccc3oc2=O)C2CCS(=O)(=O)C2)cc1OC (stereo not given)	.	.	.	.	56
CC(=O)Nc1ccc(SCC(=O)c2cc(C)n(-c3ccccc3F)c2C)cc1	.	-68	.	.	.
CCOc1ccc(-n2c(-c3ccccc3)c[n+]3c2CCCCC3)cc1	87	.	60	.	.
O=C1c2cccc3c([N+](=O)[O-])ccc(c23)C(=O)N1c1ccc(Cl)cn1	.	.	.	.	.
CCn1nc(C)cc1C(=O)Sc1ccc(Cl)cc1Cl	.	.	/	.	52
CC(C)c1ccc(C(=O)NCc2ccc(Cl)cc2)cc1	.	.	.	.	57.3
Cc1ccc(-c2cc(C(=O)NC3CCCC3)no2)cc1	.	.	.	.	.
O=C1CC(C(=O)NC2CCCCC2)C2(CCCCC2)O1 (stereo not given)	.	.	.	.	.
C(=N\Nc1nc2ccccc2[nH]1)/c1cccc2cccnc12	.	.	.	271.2	.
Clc1ccc(OCCn2c(-c3ccco3)nc3ccccc32)cc1	.	.	.	.	137
Cc1cc(N2CCN(C)CC2)nc2ccc(NC(=O)c3ccccc3F)cc12	.	.	65.3	.	.
SMILES	Calb FLC	HSF1 inh	T cruzi repl	HIF activator	HSF1 activator
C/C(=N\NC(=O)C1CCCC1)c1ccc(C(C)C)cc1	.	.	.	.	.
O=c1oc(-c2cccs2)nc2sc3c(c12)CCCC3	.	.	.	.	63.2
CCOc1ccc(N(C(C)C(=O)N/N=C(\C)c2cccc(NC(=O)c3ccccc3)c2)S(C)(=O)=O)cc1 (stereo not given)	.	.	.	.	.
CCCn1cc(NC(=O)c2cc(-c3ccccc3)on2)cn1	.	.	.	10	.
COC(=O)c1ccc(-n2c(C)cc(C(=O)CSc3ccc(NC(C)=O)cc3)c2C)cc1	.	.	.	.	.
Cc1cc(N2CCN(C)CC2)nc2ccc(NC(=O)c3cccnc3Cl)cc12	.	-58.9	.	.	.
CN(Cc1cccc(Cl)c1)C(=O)C1CCN(C(=O)Nc2ccccc2)CC1	.	.	.	.	.
COc1ccc(NC(=O)c2cc(S(=O)(=O)N3CCCCC3)c[nH]2)c(OC)c1	.	.	.	.	.
CCOC(=O)CCN	.	.	.	.	.
CCOc1ccc(C(=O)Nc2c(C(=O)N3CCC(N4CCCCC4)CC3)oc3ccccc23)cc1	.	.	58.1	.	.
COc1ccc(NC(=O)C23CC4CC(C2)CC(n2cnc(Br)n2)(C4)C3)cc1OC	.	.	.	.	.
O=C(CN1C(=O)COc2ccccc21)N(Cc1ccccc1)Cc1ccccn1	.	.	.	.	.
CC1CC(C)CN(CCCNC(=O)CCC(=O)N2CCOc3ccccc32)C1 (stereo not given)	.	.	.	.	.
Clc1c(CSc2nc3ccccc3o2)nc2sccn12	.	.	.	10	103
CC1(C)CC(=O)C(C=Nc2ccc3cn[nH]c3c2)=C(O)C1	.	.	.	/	54.2
COc1ccc(NC(=S)N2CCN(C(=O)c3ccccc3)CC2)cc1	.	.	.	58	.
O=C(/C=C\Nc1ccccn1)c1ccccc1	.	.	.	.	.
COc1ccc(-c2cnc3c(-c4ccc(F)cc4)cnn3c2N)cc1	.	.	.	.	.
COc1ccc2nc(N(CCN(C)C)C(=O)c3ccc4c(c3)OCCO4)sc2c1	.	.	64.5	.	.
Cn1c(SC2=CS(=O)(=O)c3ccccc32)nc2ccccc21	92	.	.	.	.
Cc1ccc(NC(=O)c2ccc(-n3cncn3)c([N+](=O)[O-])c2)cc1F	.	.	.	.	.
Cc1ccc(N=Nc2ccc(C)cc2NC(=O)Nc2ccccc2F)cc1	.	.	.	.	.
Cc1cccc(NC(=O)c2cccc(Cn3cc(Br)c([N+](=O)[O-])n3)c2)c1C	.	.	58	.	.
O=C1C(Nc2ccccc2)=C(NS(=O)(=O)c2ccccc2)C(=O)c2ccccc21	.	.	.	.	60
CCC(OC(=O)c1cccs1)C(=O)NCc1ccc(C)cc1 (stereo not given)	.	.	.	.	.
CCOc1ccc2[nH]c3c(N4CCc5ccccc5C4)ncnc3c2c1	.	.	.	.	?
COc1ccccc1N1C(=NC(=O)CCC2CCCC2)SC2CS(=O)(=O)CC21 (stereo not given)	.	.	.	.	.
Oc1ccc(/C=N/Nc2nc(-c3cccnc3)nc3ccccc23)c(O)c1	?	.	.	.	.
O=C(/C=C/c1ccco1)NC(=S)Nc1ccccn1	.	.	.	.	58.3
